From the RNAGym collection of RNA variant scans (doi:10.1126/science.aae0568)
This sample holds only a part of the variants without activity.

B1: tRNA (parent)
chain: GUUCCGUUGGCGUAAUGGUAACGCGUCUCCCUCCUAAGGAGAAGACUGCGGGUUCGAGUCCCGUACGGAACG

Variants of: B1
Assay: yeast fitness relative to wild type (ratio to wild type); higher = fitter; tRNA-Arg(CCU), competitive growth, 37 C, YPD
Summary of the method: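 Genotype frequency changes were the basis for Darwinian fitness relative to wild type. The frequencies came from 100-nucleotide paired-end sequencing of gene amplicons from the start population and each end population of pooled yeast strains with tRNA-Arg(CCU) gene variants at the native locus. Competition ran in YPD at 37°C for 24 hours in six replicates, genotypes needed ≥ 100 starting reads, and estimates < 0.5 were set to 0.5.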

Q: Which yeast fitness does the source give for GUUCCGUUCGCGUAAUGGCAACGCGUCUCCCUCCUAAGGAGAAGACUACGGGUUCGAGUCCCGUAUGGAACG [G9C U19C G48A C66U] here?
A: 0.657

Q: For GUUCCGUUCGCGUAAUGGUAACGCGUCUCCCUCCAAAGGAGAAGCCGGCGGGUUCGAGUCCGGUCCGGAACG [G9C U35A A45C U47G C62G A65C], which yeast fitness is on record?
A: ≤ 0.5

Q: Which yeast fitness does the source give for GUUCCGUUCGCGUAAUGGUAACGCGUCUCCCGCCUAAGGAGAAGACUGCGGGUUCGAGUCCCGUACGGACCG [G9C U32G A70C] here?
A: ≤ 0.5

Q: For GUUCCGUUCGCGUAAUGGCAACCCGUCUCCCUCCUAAGGAGAAGACUGCGGGUUCGAGACCCGUACGCAACG [G9C U19C G23C U59A G68C], which yeast fitness is on record?
A: 0.548

Q: For GUUCCGUUCGCGUAAUGGCAACGCGUCUCCGUCCUAAGGAGAAGACUGCGGGUUCGAGUCCCGUACGGAACG [G9C U19C C31G], which yeast fitness is on record?
A: 0.605

Q: Which yeast fitness does the source give for GUUCCGUUCGCGUAAUGGCAACGCGUCUCCCUCCUAAGGAGAAGACUACGGGUUCGAGUCCCGUACGGAACG [G9C U19C G48A] here?
A: 0.901

Q: With GUUCCGUUCGCGUAAUGGUAACGCGUCUCCCUCCGAAGGAAAAGACUGCGGGUUCAAGUCCCGUACGGACCG [G9C U35G G41A G56A A70C] as the variant, how does the yeast fitness read?
A: ≤ 0.5

Q: Which yeast fitness does the source give for GUUCCGUUCGCGUAAUGGUAACGCGUCCCCCUCCUAAGGAGUAGACCGCGGGUUCGAGUCCCGUACGGAACG [G9C U28C A42U U47C] here?
A: 0.54

Q: Which yeast fitness does the source give for GUUCCGUUCGCGUAAUGGUAACGCGUCUCCCUCCUAAGGAGAAGACUGCGGGUCCGAGUCCCGUACGGAACG [G9C U54C] here?
A: 0.704

Q: Which yeast fitness does the source give for GUUCCGUUCGCGUAAUGGUAACGCGUCUCCCUCCUAAGGAGAAGACUGCGGGUACGAGUCCCGUACGGAACG [G9C U54A] here?
A: 0.658

Q: With GUUCCGUUCGCGUAAUGGUAACGCGGCUCCCACCUAAGGAGAAGACUGCGGGUUCGUGUCCCGUACGGAACG [G9C U26G U32A A57U] as the variant, how does the yeast fitness read?
A: 0.633

Q: For GUUCCGUUCGCGUAAUGGUAACGCGUCACCCUCCUAAGGAGAAGCCUCCGGGUUCGAGUCCGGUACGGAACG [G9C U28A A45C G48C C62G], which yeast fitness is on record?
A: 0.545

Q: For GUUCCGUUCGCGUAAUGGAAGCGCGUCUCCCUCCUAAGGAGACGACUGCGGGUUCGAGUCCCGUGCAGAACG [G9C U19A A21G A43C A65G G67A], which yeast fitness is on record?
A: ≤ 0.5

Q: Which yeast fitness does the source give for GUUCCGUUUGCGUAAUGGUAACGCGUCUCCCUCCUAAGGAGAAGACUGCGGGUUCGAGUCCCGUACGGAACG [G9U] here?
A: 0.955

Q: With GUUCCGUUCGCGUAAUGGUAACGCGUCGUCCUCCUAAGGAGAAGACUGUGGGUAUGAGUCCCGUACGGACCG [G9C U28G C29U C49U U54A C55U A70C] as the variant, how does the yeast fitness read?
A: ≤ 0.5

Q: For GUUCCGUUCGCGGAAUGGUAACGCGUCCCCCUCCUAAGGACACGUCCGGGGGGUCGAGUCCCGUACGGCACG [G9C U13G U28C G41C A43C A45U U47C C49G U53G A69C], which yeast fitness is on record?
A: ≤ 0.5

Q: With GUUCCGUUCGCGUAAUGGUAACGCGUCUCCCUCCUAAGGAGAAGACUGCGGGUUCGAGUCCCGUACGAAACG [G9C G68A] as the variant, how does the yeast fitness read?
A: 0.763

Q: For GUUCCGUUCGCGUAAUGGUAACGCGCCUCCCUCGUAGGGAGAAGACUGCGGGUUCGAGUCCCGUACGGAACG [G9C U26C C34G A37G], which yeast fitness is on record?
A: 0.591

Q: For GUUCCGUUCGCGAAAUCGUAACGCGUCUCCCUCCUAAGGAGAAGACUGCGGGUUCGAGUCCCGUACGGAACG [G9C U13A G17C], which yeast fitness is on record?
A: ≤ 0.5

Q: For GUUCCGUUCGCGCAAUGGUAACGCGUCUCACUCCUAAGGAGAAGAAUCCGGGUUCGAGUCCCGUACGGACCG [G9C U13C C30A C46A G48C A70C], which yeast fitness is on record?
A: 0.548

Q: For GUUCCGUUCGCGUAAUGGUAACGCGUCUCCCUCCUAAGGAGAAGACUGCGGGUUCGACUCCCGUACGGAACG [G9C G58C], which yeast fitness is on record?
A: 1.06

Q: For GUUCCGUUCGCGUAAUGGUAACGCGUCUCCCUCCUAAGGAGAAGACUGCGGGUUCGAAUCCCGUACGGAACG [G9C G58A], which yeast fitness is on record?
A: 0.869

Q: Which yeast fitness does the source give for GUUCCGUUCGCGUAAUGGUAACGCGUCGCCCUCCUAAGGAGAAGACUGCGGGUUGGAGUCCCGUACGGUACG [G9C U28G C55G A69U] here?
A: ≤ 0.5

Q: With GUUCCGUUUGCGUCAUGGUAACGUGUCUCCCUCCCAAGGAGAAGAGUGCGGAUUCGAGUCACGUACGGAACG [G9U A14C C24U U35C C46G G52A C61A] as the variant, how does the yeast fitness read?
A: ≤ 0.5

Q: With GUUCCGUUCGCGUAACGGUAACGCGUCUCCCUCCUAAGGAGCAGACUGCGGGUUCGAGUCCCGUACGGAACG [G9C U16C A42C] as the variant, how does the yeast fitness read?
A: ≤ 0.5

Q: Which yeast fitness does the source give for GUUCCGUUCGCGUAAUGGUAACGCGUCUCCCCCCUGAGGAGAAGACUGCGGGUUCGAGUCCCGUACGGAUCG [G9C U32C A36G A70U] here?
A: ≤ 0.5

Q: Which yeast fitness does the source give for GUUCCGUUCGCGUAAGGGUAACGCGUCUCCCUCCUACGGAGAAGACUGCGGGUUCGAGUCCCGUACGGAACG [G9C U16G A37C] here?
A: 0.735

Q: Which yeast fitness does the source give for GUUCCGUUCGCGUAAUGGUAACGCGUCCCCCUCCUAAGGAGAAGACUGCGGGUUCGAGUCCCGUACGGAACG [G9C U28C] here?
A: 0.675

Q: With GUUCCGUUCGCGUAAUGGUAACGCGUCUCCCUCCUAAGGAGAAGACUGCGGGUUCGAGUCCCGUACAGAACG [G9C G67A] as the variant, how does the yeast fitness read?
A: 0.58

Q: For GUUCCGUUCGCGUAAAGGUAACGCGUCUACCUCCUAAGGAGAAGACUGCGGGUUCGACUCCCGUACGGUACG [G9C U16A C29A G58C A69U], which yeast fitness is on record?
A: 0.645

Q: Which yeast fitness does the source give for GUUCCGUUUGCGUGAUGAUAACGCGUCUCCCUCCUAAGGAGAAGAAUGGGGGUUCGAGUCCCGUACGGAACG [G9U A14G G18A C46A C49G] here?
A: ≤ 0.5

Q: Which yeast fitness does the source give for GUUCCGUUCGCGUAAUGGUAACGCGUCUCCCUCCUAAGGAGAAGACGGCGGGUUCGAGUCCCGUACGGAACG [G9C U47G] here?
A: 0.595

Q: For GUUCCGUUCGCGUAAUGGUAACGCGUCUCCCUCCUAAGGAGAAGACCGCGGGUUCGAGUCCCGUACGGAACG [G9C U47C], which yeast fitness is on record?
A: 0.632

Q: For GUUCCGUUCGCGUAAUGGUAACGCGACUCCCUCCUAAGGAGAAGACUCCGGGUUCGAGUCCCGUACGGAACG [G9C U26A G48C], which yeast fitness is on record?
A: ≤ 0.5

Q: For GUUCCGUUCGCGUAAUGGUAACGCGUCUCCCACCUAAGGAGAAGACUGCGGGUUCGACUCCCGUACGGAACG [G9C U32A G58C], which yeast fitness is on record?
A: 0.583

Q: With GUUCCGUUCGCGUAAUGGCAACGUGUAUCCCUCCUAAGGAGAAGACUGCGGGUUCGAGUCCCGUACGGAACG [G9C U19C C24U C27A] as the variant, how does the yeast fitness read?
A: ≤ 0.5

Q: For GUUCCGUUCGCGUAAUGGUAACGCGUCUCCCCCCUGAGGAGAAGACUGCGGGUUCGAGUCCCGUACGGAACG [G9C U32C A36G], which yeast fitness is on record?
A: ≤ 0.5

Q: Which yeast fitness does the source give for GUUCCGUUCGCGUAAUGGUAACGCGUCUCCCUCCUAAGGAGAAGACUGCGGGUUCGACAUCCGUACGGAACG [G9C G58C U59A C60U] here?
A: ≤ 0.5
